According to ChEMBL document CHEMBL1649117, “GRL-02031, a novel nonpeptidic protease inhibitor (PI) containing a stereochemically defined fused cyclopentanyltetrahydrofuran potent against multi-PI-resistant human immunodeficiency virus type 1 in vitro” (Antimicrob Agents Chemother, 2009):

Experiments:
[1] = test system: Human immunodeficiency virus 1; assay: Ratio of EC50 for HIV1 NL4-3 harboring G48V mutation in protease encoding region infected in human […] cells to EC50 for HIV1 NL4-3 infected in human MT4 cells; assay type: functional
[2] = test system: Human immunodeficiency virus 1; assay: Antiviral activity against HIV1 NL4-3 harboring L10F mutation in protease encoding region infected in human […] cells assessed as inhibition of p24 Gag protein production by ELISA; assay type: functional, organism-based; conditions: Human immunodeficiency virus 1, NL4-3
Summary of the method: (§1)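 Protease PCR fragments (ApaI/SmaI) were cloned into pHIV-1NLSma, and virions were harvested from transfected 293T cells over 48 h. MT-4 target cells (10^5/ml) were infected with 100 TCID50s, with or without drug, at 37°C. Day-7 supernatant p24 Gag was read by chemiluminescent enzyme immunoassay.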

[3] = test system: Human immunodeficiency virus 1; assay: Ratio of EC50 for HIV1 NL4-3 harboring M46I/I47V mutation in protease encoding region infected in human […] cells to EC50 for HIV1 NL4-3 infected in human MT4 cells; assay type: functional
[4] = test system: Human immunodeficiency virus 1; assay: Ratio of EC50 for ritonavir to compound against HIV1 NL4-3 harboring I84V/I85V mutation in protease encoding region infected in human […] cells; assay type: functional
[5] = test system: Human immunodeficiency virus 2; assay: Antiviral activity against HIV2 ROD infected in human MT2 cells after 7 days by MTT assay; assay type: functional, organism-based; conditions: Human immunodeficiency virus 2, ISOLATE ROD, MT2, 168 h
[6] = test system: Human immunodeficiency virus 1; assay: Ratio of EC50 for HIV1 NL4-3 harboring V82I mutation in protease encoding region infected in human […] cells to EC50 for HIV1 NL4-3 infected in human MT4 cells; assay type: functional
[7] = test system: Human immunodeficiency virus 1; assay: Antiviral activity against HIV1 NL4-3 harboring L10F/M46I/I47V/V82I/I85V mutation in protease encoding region infected in human […] cells assessed as inhibition of p24 Gag protein production by ELISA; assay type: functional, organism-based; conditions: Human immunodeficiency virus 1, NL4-3; summary of the method: as §1
[8] = test system: Human immunodeficiency virus 1; assay: Antiviral activity against HIV1 NL4-3 harboring G48V mutation in protease encoding region infected in human […] cells assessed as inhibition of p24 Gag protein production by ELISA; assay type: functional, organism-based; conditions: Human immunodeficiency virus 1, NL4-3; summary of the method: as §1
[9] = test system: Human immunodeficiency virus 2; assay: Antiviral activity against HIV2 EHO infected in human MT2 cells after 7 days by MTT assay; assay type: functional, organism-based; conditions: Human immunodeficiency virus 2, EHO, MT2, 168 h
[10] = test system: Human immunodeficiency virus 1; assay: Ratio of EC50 for indinavir to compound against HIV1 NL4-3 harboring I84V mutation in protease encoding region infected in human […] cells; assay type: functional
[11] = test system: Human immunodeficiency virus 1; assay: Antiviral activity against HIV1 NL4-3 harboring I84V mutation in protease encoding region infected in human […] cells assessed as inhibition of p24 Gag protein production by ELISA; assay type: functional, organism-based; conditions: Human immunodeficiency virus 1, NL4-3; summary of the method: as §1
[12] = test system: Human immunodeficiency virus 1; assay: Antiviral activity against HIV1 NL4-3 harboring L10F/I47V/V82I/I85V mutation in protease encoding region infected in human […] cells assessed as inhibition of p24 Gag protein production by ELISA; assay type: functional, organism-based; conditions: Human immunodeficiency virus 1, NL4-3; summary of the method: as §1
[13] = test system: Human immunodeficiency virus 1; assay: Ratio of EC50 for HIV1 NL4-3 harboring Q58E mutation in protease encoding region infected in human […] cells to EC50 for HIV1 NL4-3 infected in human MT4 cells; assay type: functional
[14] = test system: Human immunodeficiency virus 1; assay: Ratio of EC50 for HIV1 NL4-3 harboring D30N mutation in protease encoding region infected in human […] cells to EC50 for HIV1 NL4-3 infected in human MT4 cells; assay type: functional
[15] = test system: Human immunodeficiency virus 1; assay: Antiviral activity against HIV1 NL4-3 harboring M46I/I47V mutation in protease encoding region infected in human […] cells assessed as inhibition of p24 Gag protein production by ELISA; assay type: functional, organism-based; conditions: Human immunodeficiency virus 1, NL4-3; summary of the method: as §1
[16] = test system: Human immunodeficiency virus 1; assay: Antiviral activity against HIV1 NL4-3 harboring V82I mutation in protease encoding region infected in human […] cells assessed as inhibition of p24 Gag protein production by ELISA; assay type: functional, organism-based; conditions: Human immunodeficiency virus 1, NL4-3; summary of the method: as §1
[17] = test system: Human immunodeficiency virus 1; assay: Ratio of EC50 for amprenavir to compound against HIV1 NL4-3 harboring L10F mutation in protease encoding region infected in human […] cells; assay type: functional

For `COc1ccc(S(=O)(=O)N(C[C@@H]2CCC(=O)N2)C[C@@H](O)[C@H](Cc2ccccc2)NC(=O)O[C@@H]2C[C@@H]3CCO[C@@H]3C2)cc1`, the “Ratio EC50” value [1] was 1.7, the EC50 [2] was 37 nM and the “Ratio EC50” value [3] was 3.2. For the same compound, the “Ratio EC50” value [4] was 14.8, the EC50 [5] was 600 nM and the “Ratio EC50” value [6] was 1.5. It also gave an EC50 [7] of over 1000 nM, an EC50 [8] of 40 nM and an EC50 [9] of 600 nM. The “Ratio EC50” value [10] was 2.2, the EC50 [11] was 30 nM and the EC50 [12] was 430 nM. The “Ratio EC50” value [13] was 1.4, the “Ratio EC50” value [14] was 0.9 and the EC50 [15] was 73 nM. For the same compound, the EC50 [16] was 35 nM and the “Ratio EC50” value [17] was 1.4.
